Where “and” joins values, the source holds several entries; their conditions need not be identical. Identical values can stand only once.
Tested on: U2OS
Experiment: Multiplex assay against U2OS
Format: toxicity, cell-based
Details: human
In short: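 With compound added, live cells were imaged on a CQ1 microscope at 37°C and 5% CO2; staining with Hoechst33342, BioTracker Green Microtubule Cytoskeleton Dye, MitoTracker Red and Annexin V Alexa Fluor 680 had been done at seeding. The CellPathfinder machine-learning gating scheme split cells into Hoechst high-intensity objects or normal cells, normal cells into healthy, pyknosed or fragmented nuclei, and pyknosed cells into mitotic or apoptotic. The tubulin, mitochondrial-mass and membrane-permeability phenotypes are per cents of healthy-nucleus cells.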

[1] = 12 h, 10 µM, compound concentration 10 uM, replicate 1
[2] = 12 h, 10 µM, compound concentration 10 uM, replicate 2
[3] = 24 h, 10 µM, compound concentration 10 uM, replicate 1
[4] = 24 h, 10 µM, compound concentration 10 uM, replicate 2
[5] = 12 h, 1 µM, compound concentration 1 uM, replicate 1
[6] = 12 h, 1 µM, compound concentration 1 uM, replicate 2
[7] = 24 h, 1 µM, compound concentration 1 uM, replicate 1
[8] = 24 h, 1 µM, compound concentration 1 uM, replicate 2
[9] = 48 h, 10 µM, compound concentration 10 uM, replicate 1
[10] = 48 h, 10 µM, compound concentration 10 uM, replicate 2

Cn1nc(C(=O)NCc2ccc(C(=O)O)cc2)cc1-c1ccc2[nH]ccc2c1 [BI 4395]
Population Apoptotic (%) [1]: 42%
Population Fragmented Nuclei (%) [1]: 4%
Population Healthy Nuclei (%) [1]: 87% and 92%
Population Hoechst High Intensity Objects (%) [1]: 2% and 3%
Population Membrane Permeable-Phenotype (%) [1]: 9% and 4%
Population Mitochondria Different-Phenotype (%) [1]: 17%
Population Mitotic Cells (%) [1]: 57%
Population Normal (%) [1]: 97% and 96%
Population Pyknosed Nuclei (%) [1]: 8%
Population Tubulin-Different-Phenotype (%) [1]: 21% and 16%
Total Cell Count [1]: 177 and 225
Population Fragmented Nuclei (%) [2]: 9% and 7%
Population Healthy Nuclei (%) [2]: 89%
Population Hoechst High Intensity Objects (%) [2]: 11%
Population Membrane Permeable-Phenotype (%) [2]: 8%
Population Mitochondria Different-Phenotype (%) [2]: 35% and 23%
Population Mitotic Cells (%) [2]: 50% and 100%
Population Normal (%) [2]: 88%
Population Pyknosed Nuclei (%) [2]: 2% and 3%
Population Tubulin-Different-Phenotype (%) [2]: 30%
Total Cell Count [2]: 84 and 159
Population Apoptotic (%) [3]: 18% and 33%
Population Fragmented Nuclei (%) [3]: 4% and 1%
Population Healthy Nuclei (%) [3]: 95%
Population Hoechst High Intensity Objects (%) [3]: 1%
Population Membrane Permeable-Phenotype (%) [3]: 6%
Population Mitochondria Different-Phenotype (%) [3]: 18% and 24%
Population Mitotic Cells (%) [3]: 81% and 66%
Population Normal (%) [3]: 98%
Population Pyknosed Nuclei (%) [3]: 6% and 2%
Population Tubulin-Different-Phenotype (%) [3]: 20%
Total Cell Count [3]: 253 and 307
Population Apoptotic (%) [4]: 40% and 60%
Population Fragmented Nuclei (%) [4]: 7% and 5%
Population Healthy Nuclei (%) [4]: 87% and 89%
Population Hoechst High Intensity Objects (%) [4]: 7% and 6%
Population Membrane Permeable-Phenotype (%) [4]: 9% and 8%
Population Mitochondria Different-Phenotype (%) [4]: 15% and 40%
Population Mitotic Cells (%) [4]: 60% and 40%
Population Normal (%) [4]: 92% and 93%
Population Pyknosed Nuclei (%) [4]: 5%
Population Tubulin-Different-Phenotype (%) [4]: 34% and 29%
Total Cell Count [4]: 199 and 102

COCC(=O)NC/C=C/c1ccc2ncnc(Nc3ccc(Oc4ccc(C)nc4)c(C)c3)c2c1 [CP-724714]
Population Apoptotic (%) [5]: 40% and 33%
Population Fragmented Nuclei (%) [5]: 7% and 4%
Population Healthy Nuclei (%) [5]: 80% and 89%
Population Hoechst High Intensity Objects (%) [5]: 3%
Population Membrane Permeable-Phenotype (%) [5]: 42% and 18%
Population Mitochondria Different-Phenotype (%) [5]: 29% and 18%
Population Mitotic Cells (%) [5]: 60% and 66%
Population Normal (%) [5]: 96%
Population Pyknosed Nuclei (%) [5]: 11% and 6%
Population Tubulin-Different-Phenotype (%) [5]: 18%
Total Cell Count [5]: 178 and 153
Population Fragmented Nuclei (%) [6]: 3% and 8%
Population Healthy Nuclei (%) [6]: 82% and 87%
Population Hoechst High Intensity Objects (%) [6]: 6% and 4%
Population Membrane Permeable-Phenotype (%) [6]: 49% and 27%
Population Mitochondria Different-Phenotype (%) [6]: 43% and 20%
Population Mitotic Cells (%) [6]: 53% and 100%
Population Normal (%) [6]: 93% and 95%
Total Cell Count [6]: 95 and 141
Population Apoptotic (%) [1]: 51%
Population Fragmented Nuclei (%) [1]: 17%
Population Healthy Nuclei (%) [1]: 62%
Population Hoechst High Intensity Objects (%) [1]: 13%
Population Membrane Permeable-Phenotype (%) [1]: 35%
Population Mitochondria Different-Phenotype (%) [1]: 87%
Population Mitotic Cells (%) [1]: 48%
Population Normal (%) [1]: 86%
Population Pyknosed Nuclei (%) [1]: 20%
Total Cell Count [1]: 167
Population Apoptotic (%) [2]: 80%
Population Fragmented Nuclei (%) [2]: 18%
Population Healthy Nuclei (%) [2]: 63%
Population Hoechst High Intensity Objects (%) [2]: 11%
Population Membrane Permeable-Phenotype (%) [2]: 37%
Population Mitochondria Different-Phenotype (%) [2]: 94%
Population Mitotic Cells (%) [2]: 20%
Population Normal (%) [2]: 88%
Population Pyknosed Nuclei (%) [2]: 18%
Population Tubulin-Different-Phenotype (%) [2]: 100%
Total Cell Count [2]: 62
Population Apoptotic (%) [7]: 50% and 38%
Population Fragmented Nuclei (%) [7]: 10% and 2%
Population Healthy Nuclei (%) [7]: 71% and 90%
Population Hoechst High Intensity Objects (%) [7]: 1% and 2%
Population Mitotic Cells (%) [7]: 50% and 61%
Population Normal (%) [7]: 98% and 97%
Population Pyknosed Nuclei (%) [7]: 17%
Total Cell Count [7]: 186 and 209
Population Apoptotic (%) [8]: 62% and 36%
Population Fragmented Nuclei (%) [8]: 8% and 3%
Population Healthy Nuclei (%) [8]: 75% and 89%
Population Hoechst High Intensity Objects (%) [8]: 3% and 7%
Population Membrane Permeable-Phenotype (%) [8]: 40% and 20%
Population Mitochondria Different-Phenotype (%) [8]: 53% and 26%
Population Mitotic Cells (%) [8]: 37% and 63%
Population Normal (%) [8]: 96% and 92%
Population Pyknosed Nuclei (%) [8]: 15% and 6%
Total Cell Count [8]: 106 and 180
Population Apoptotic (%) [3]: 60%
Population Fragmented Nuclei (%) [3]: 20%
Population Healthy Nuclei (%) [3]: 45%
Population Hoechst High Intensity Objects (%) [3]: 8%
Population Membrane Permeable-Phenotype (%) [3]: 46%
Population Mitochondria Different-Phenotype (%) [3]: 98%
Population Mitotic Cells (%) [3]: 39%
Population Normal (%) [3]: 91%
Population Pyknosed Nuclei (%) [3]: 33%
Population Tubulin-Different-Phenotype (%) [3]: 100%
Total Cell Count [3]: 156
Population Fragmented Nuclei (%) [4]: 16%
Population Healthy Nuclei (%) [4]: 54%
Population Hoechst High Intensity Objects (%) [4]: 11%
Population Membrane Permeable-Phenotype (%) [4]: 51%
Population Mitochondria Different-Phenotype (%) [4]: 96%
Population Mitotic Cells (%) [4]: 40%
Population Normal (%) [4]: 88%
Population Pyknosed Nuclei (%) [4]: 28%
Total Cell Count [4]: 60
Population Apoptotic (%) [9]: 76%
Population Fragmented Nuclei (%) [9]: 22%
Population Healthy Nuclei (%) [9]: 44%
Population Hoechst High Intensity Objects (%) [9]: 4%
Population Membrane Permeable-Phenotype (%) [9]: 57%
Population Mitochondria Different-Phenotype (%) [9]: 91%
Population Mitotic Cells (%) [9]: 23%
Population Normal (%) [9]: 95%
Population Pyknosed Nuclei (%) [9]: 32%
Population Tubulin-Different-Phenotype (%) [9]: 100%
Total Cell Count [9]: 163
Population Apoptotic (%) [10]: 45%
Population Fragmented Nuclei (%) [10]: 14%
Population Healthy Nuclei (%) [10]: 52%
Population Hoechst High Intensity Objects (%) [10]: 14%
Population Membrane Permeable-Phenotype (%) [10]: 84%
Population Mitochondria Different-Phenotype (%) [10]: 96%
Population Mitotic Cells (%) [10]: 55%
Population Normal (%) [10]: 85%
Total Cell Count [10]: 71
